Source: PubChem
Only a selection was taken, and hits are over-represented in it overall.
ALR inh: inhibitors of human ALR sulfhydryl oxidase, primary screen, biochemical, H2O2 detection, HRP-luminol luminescence, single point; FAD-linked sulfhydryl oxidase ALR (Homo sapiens), P55789; purified ALR, DTT oxidation; inhibition, % (concentration not given with the values); 290,000 tested, 3.8% active;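 active means mean replicate inhibition above about 79%, with every replicate also reaching it, limit read from the data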
Target sequence (P55789 whole entry, looked up): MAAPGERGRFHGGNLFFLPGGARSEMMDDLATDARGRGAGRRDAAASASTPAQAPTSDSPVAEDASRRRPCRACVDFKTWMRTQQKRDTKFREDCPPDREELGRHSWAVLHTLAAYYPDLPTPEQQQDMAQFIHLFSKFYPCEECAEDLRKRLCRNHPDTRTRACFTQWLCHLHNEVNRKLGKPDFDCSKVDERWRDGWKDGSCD
T cell modulator: modulators of CD8 T cell-vesicle binding, primary screen, mouse 2C CD8+ T cells, flow cytometry; 2C CD8+ T cell-vesicle binding; hits give low values; 330,000 tested, 0.068% active; AID 2052, 2009; response (vesicle binding), % at 7 µM;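 active means response, share of CD8 T cells binding vesicles, and their 90th percentile fluorescence all below set limits, cut at about 80% in these data, passing the limit was not always enough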;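 further: values below 100% mean blocked vesicle binding to the CD8+ T cells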
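Incubation: binding step 1.5 h, 37 °C, antibody labelling 20 min, ice; system: murine 2C transgenic CD8+ T lymphocytes; technique: cytometric PE anti-B7-1 and Alexa647 anti-CD8 signals after 1% paraformaldehyde fixation; also added: QL9-charged Drosophila Ld/ICAM-1/B7-1 vesicles; control set: naked versus QL9-loaded vesicles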
Glyco luc inh: increase of ERlucT glycosylation luciferase signal, primary screen, N-linked glycosylation inhibitor project, D54 ERlucT cells, luminescence, set 2; 360,000 tested, 0.23% active; D54 ERlucT glycosylation luciferase reporter, 24 h; percent of 100 nM tunicamycin response; AID 588692, 2011; reporter increase, % at 12.5 µM;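 active means mean luciferase reporter signal, scaled so untreated is 0 and the glycosylation-blocking control 100, at or above a set limit in every replicate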;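 further: luciferase carries N-glycosylation sites so blocking glycosylation raises the light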
Each line names hits and unclear results; the compound was inactive in the other large screens.

COc1ccc(C(=O)NC(C(=O)N2CCN(c3ccccc3O)CC2)C(C)C)cc1 (configuration not stated)	none
O=C(CSc1nnc(NCc2ccccc2)s1)NC1CCS(=O)(=O)C1 (configuration not stated)	none
O=C(c1[nH]c(C(F)(F)F)nc1-c1ccccc1)N1CCN(c2cccc(C(F)(F)F)n2)CC1	none (no result: ALR inh, T cell modulator)
COc1ccc(CC2(C)OC(c3ccc(C)c([N+](=O)[O-])c3)=NN2C(C)=O)cc1 (configuration not stated)	none
CC1=[N+](C)N(c2ccccc2)C(=O)C1N=Cc1c(Cl)cccc1Cl (configuration not stated)	none
Cc1cc(O)c(/C=N/Nc2ccc(F)cc2)c(=O)o1	none
Cc1ccc2c(c1)c1ncnc(N3CCOCC3)c1n2C	none
Cc1ccccc1-c1nc(CS(=O)CC(=O)NC2CC2)c(C)o1 (configuration not stated)	ALR inh 98.7
CCCCCN(C(=O)CCC(=O)OCC(=O)N1CCCCC1CC)c1c(N)n(CCCC)c(=O)[nH]c1=O (configuration not stated)	none (no result: ALR inh, T cell modulator)
COc1cc(C(=O)NC(=S)NNC(=O)c2cnccn2)cc(OC)c1OC	ALR inh 95.9
O=C(Nc1ccccc1N1CCCCC1)c1ccc(Cl)cc1	none
CCCC1NC(=O)c2cc3ccccc3cc2-n2c1nc1ccc(F)cc1c2=O (configuration not stated)	none (no result: ALR inh, T cell modulator)
Cc1nnc(SCC(=O)N(C)CC(=O)Nc2ccccc2Cl)s1	none
Cc1ccc(NC(=S)NNC(=O)Nc2ccccc2)cc1	ALR inh 96.8
CN(C)C(CNc1ncnc2ccccc12)c1c(F)cccc1Cl (configuration not stated)	none
NS(=O)(=O)c1ccc(N2N=C(c3ccccc3)CC2c2ccccc2)cc1 (configuration not stated)	none
Oc1ccc(Cl)cc1-c1cc(-c2ccccc2Cl)[nH]n1	none
Cc1cccc(C(=O)O/N=C(\N)c2cccc([N+](=O)[O-])c2)c1	none
COc1cc2c[n+](C)c3c4ccccc4ccc3c2cc1OC	Glyco luc inh 34 (no result: ALR inh, T cell modulator)
CN(C)c1ccc(C2N(c3ccc(Cl)cc3)C(=O)C3CCCN32)cc1 (configuration not stated)	none
COc1ccc(S(=O)(=O)NCCc2nnc3ccc(SCC(=O)Nc4nc(C)cs4)nn23)cc1	ALR inh 89
CC(=O)c1ccc(NC(=O)C(C)OC(=O)C2CCN(c3ccc(C(F)(F)F)cn3)CC2)cc1 (configuration not stated)	none (no result: ALR inh)
COc1ccc(NC(=O)c2cccnc2N2CCCCC2)cc1	none
CCCCOc1ccc(CC(=O)NO)cc1	ALR inh 90.6
O=C(Cn1cnc2ccccc2c1=O)NNC(=O)c1cccc([N+](=O)[O-])c1	none
COc1ccc2nc(-c3ccco3)c(-c3ccco3)nc2c1	Glyco luc inh 32.7
COc1cc(/C=N/NC(=O)c2cccc(S(=O)(=O)N3CCCC3)c2)cc(OC)c1O	ALR inh 99
Cc1cccc(NC(=O)Oc2ccc(Cl)c3cccnc23)c1	none (no result: ALR inh, T cell modulator)
Cc1ccc(C)c(-c2nnc(NC(=O)CCS(=O)(=O)c3ccc(F)cc3)o2)c1	none
Cc1cccc(N2CSC3=C(C#N)C(c4ccc(C)o4)CC(=O)N3C2)c1 (configuration not stated)	ALR inh 99 (no result: Glyco luc inh)
Nc1cccc2cnccc12	none
CC(Oc1ccc(F)cc1)C(=O)Nc1ccccc1N1CCCCC1 (configuration not stated)	none
O=C(NCc1ncc(C(F)(F)F)cc1Cl)Nc1ccccc1	none
O=C(Nc1ccc(N2CCCCC2)cc1)c1cccnc1	ALR inh 98
CN(C)S(=O)(=O)N1CCN(CC(=O)Nc2ccc(F)cc2)CC1	none
O=C1C(=C(I)I)c2ccccc2-c2ccccc21	none (no result: ALR inh, T cell modulator)
CC(=O)N(C(C)=O)n1c(C)nc2sc3c(c2c1=O)CCCC3	ALR inh 97
Cc1ccc(N2C(=O)CS/C2=N\C(=S)Nc2ccccc2)cc1	ALR inh 89.9
C[n+]1c2n(c3ccccc31)N=C(c1ccc(Br)cc1)CS2	ALR inh 98.7, Glyco luc inh 37.2
COc1cc(/C=C/C(=O)OCC(=O)N2CCC(Cc3ccccc3)CC2)ccc1O	none
Cc1cc(Cl)ccc1OCCCC(=O)OCC(N)=O	none
CN(C)S(=O)(=O)c1ccc(Cl)c(NC(=O)CSc2nc3c(cc2C#N)C(=O)CC(C)(C)C3)c1	none
O=C1C(Nc2ccccc2)=C2CCCC=C2N1c1ccccc1	ALR inh 102
CC1CC(C)CN(C(=O)c2ccc3ncsc3c2)C1 (configuration not stated)	ALR inh 79
CN(C)c1ccc(NC(=O)CSc2nc(N)c(C(=O)Nc3ccc(N(C)C)cc3)s2)cc1	none
O=C(Nc1cccc(F)c1)c1ccc2ncsc2c1	none (no result: ALR inh)
COc1ccccc1NCCC(=O)OCC(=O)Nc1ccccc1F	ALR inh 99.2
COC1CCCCC1Nc1cccc(SC)c1 (configuration not stated)	ALR inh 98.9
COc1cc(C(=O)Nc2cc3c(cc2N2CCCCC2)n(C)c(=O)n3C)cc(OC)c1OC	Glyco luc inh 42 (no result: ALR inh)
COc1ccc(C2Nc3ccccc3NC3=C2C(=O)CC(C)(C)C3)cc1O (configuration not stated)	none (no result: ALR inh)
N#C/C(=C\c1cc(Br)ccc1F)C(=O)NC1CC1	none
CCOC(=O)C1CCCN(C(=O)Cc2c(F)cccc2Cl)C1 (configuration not stated)	none
COc1ccc(/C=C2\CN(Cc3ccccc3)C/C(=C\c3ccc(OC)c(O)c3)C2=O)cc1O	none (no result: ALR inh)
COc1ccc(-n2nnnc2S(=O)(=O)CC(=O)N2CCCCC2)cc1	ALR inh 98
CN(C)CCCNc1oc(-c2ccccc2Cl)nc1S(=O)(=O)c1ccc(F)cc1	none
CN1CCN(/N=C/c2ccc(N(c3ccccc3)c3ccccc3)cc2)CC1	ALR inh 95.7
COc1ccc(C(=O)Nc2ccc(N3CCCC3)cc2)cc1	none
O=C(O)COc1ccccc1/C=C1\SC(=O)N(Cc2ccc(F)cc2)C1=O	ALR inh 97.7
Cn1c(=O)[nH]c(=O)c2c1nc(Br)n2Cc1ccc(Cl)cc1	none (no result: ALR inh, T cell modulator)
